Reference: paper PMC6061410 (Clinical Drug Investigation, 2018)

Tested on: healthy young and healthy elderly subjects
Assay: Safety and tolerability
Format: in vivo, human
Conditions: young
In short: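 Adverse events were recorded by system organ class and preferred term in the treated set. This was 84 healthy young or elderly subjects randomised 3:1 to oral drug or placebo over 14 days, across seven ascending dose groups with a safety review before each escalation. Changes were assessed against the last pre-dose baseline measurement.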

`C[C@@H](Oc1ccc(S(C)(=O)=O)cc1C(=O)N1C[C@@H]2C[C@]2(c2cc(C(F)(F)F)on2)C1)C(F)(F)F` [BI 425809] was tested, and the Gastrointestinal disorders (part 1, 25 mg QD) was 3 (33.3) n (%), the “General disorders and administration site conditions” value (part 1, 25 mg QD) was 0 (–) n (%) and the Headache (part 1, 25 mg QD) was 3 (33.3) n (%). For the same compound, the Infections and infestations (part 1, 25 mg QD) was 2 (22.2) n (%), the Insomnia (part 1, 25 mg QD) was 0 (–) n (%) and the “Musculoskeletal and connective tissue disorders” value (part 1, 25 mg QD) was 0 (–) n (%). The Nasopharyngitis (part 1, 25 mg QD) was 2 (22.2) n (%), the Nervous system disorder (part 1, 25 mg QD) was 3 (33.3) n (%) and the Ocular discomfort (part 1, 25 mg QD) was 0 (–) n (%). The Psychiatric disorders (part 1, 25 mg QD) was 1 (11.1) n (%), the “Subjects with AEs leading to study discontinuation” value (“Subjects with AEs leading” for short) (part 1, 25 mg QD) was 0 (–) n (%) and the “Subjects with investigator-defined drug-related AEs” value (part 1, 25 mg QD) was 6 (66.7) n (%). For the same compound, the “Total with AEs” value (part 1, 25 mg QD) was 7 (77.8) n (%), the Vision blurred (part 1, 25 mg QD) was 2 (22.2) n (%) and the Dizziness (part 1, 50 mg QD) was 1 (11.1) n (%). For the same compound, the Eye disorders (part 1, 50 mg QD) was 3 (33.3) n (%), the Gastrointestinal disorders (part 1, 50 mg QD) was 0 (–) n (%) and the “General disorders and administration site conditions” value (part 1, 50 mg QD) was 2 (22.2) n (%). The Headache (part 1, 50 mg QD) was 3 (33.3) n (%), the Infections and infestations (part 1, 50 mg QD) was 1 (11.1) n (%) and the Insomnia (part 1, 50 mg QD) was 0 (–) n (%). The “Musculoskeletal and connective tissue disorders” value (part 1, 50 mg QD) was 1 (11.1) n (%), the Nasopharyngitis (part 1, 50 mg QD) was 0 (–) n (%) and the Nervous system disorder (part 1, 50 mg QD) was 3 (33.3) n (%). The Ocular discomfort (part 1, 50 mg QD) was 0 (–) n (%), the Psychiatric disorders (part 1, 50 mg QD) was 0 (–) n (%) and the “Subjects with AEs leading” value (part 1, 50 mg QD) was 0 (–) n (%). For the same compound, the “Subjects with investigator-defined drug-related AEs” value (part 1, 50 mg QD) was 6 (66.7) n (%), the “Total with AEs” value (part 1, 50 mg QD) was 6 (66.7) n (%) and the Vision blurred (part 1, 50 mg QD) was 1 (11.1) n (%). For the same compound, the Dizziness (part 1, 75 mg BID) was 2 (22.2) n (%), the Eye disorders (part 1, 75 mg BID) was 2 (22.2) n (%) and the Gastrointestinal disorders (part 1, 75 mg BID) was 0 (–) n (%). For the same compound, the “General disorders and administration site conditions” value (part 1, 75 mg BID) was 1 (11.1) n (%), the Headache (part 1, 75 mg BID) was 0 (–) n (%) and the Infections and infestations (part 1, 75 mg BID) was 0 (–) n (%). The Insomnia (part 1, 75 mg BID) was 3 (33.3) n (%), the “Musculoskeletal and connective tissue disorders” value (part 1, 75 mg BID) was 0 (–) n (%) and the Nasopharyngitis (part 1, 75 mg BID) was 0 (–) n (%). For the same compound, the Nervous system disorder (part 1, 75 mg BID) was 2 (22.2) n (%), the Ocular discomfort (part 1, 75 mg BID) was 2 (22.2) n (%) and the Psychiatric disorders (part 1, 75 mg BID) was 3 (33.3) n (%). For the same compound, the “Subjects with AEs leading” value (part 1, 75 mg BID) was 0 (–) n (%), the “Subjects with investigator-defined drug-related AEs” value (part 1, 75 mg BID) was 6 (66.7) n (%) and the “Total with AEs” value (part 1, 75 mg BID) was 6 (66.7) n (%). The Vision blurred (part 1, 75 mg BID) was 0 (–) n (%), the Dizziness (part 1, 75 mg QD) was 3 (33.3) n (%) and the Eye disorders (part 1, 75 mg QD) was 0 (–) n (%). The Fatigue (part 1, 75 mg QD) was 1 (11.1) n (%), the Gastrointestinal disorders (part 1, 75 mg QD) was 2 (22.2) n (%) and the “General disorders and administration site conditions” value (part 1, 75 mg QD) was 1 (11.1) n (%). For the same compound, the Headache (part 1, 75 mg QD) was 4 (44.4) n (%), the Infections and infestations (part 1, 75 mg QD) was 1 (11.1) n (%) and the Insomnia (part 1, 75 mg QD) was 0 (–) n (%). The “Musculoskeletal and connective tissue disorders” value (part 1, 75 mg QD) was 1 (11.1) n (%), the Nasopharyngitis (part 1, 75 mg QD) was 1 (11.1) n (%) and the Nervous system disorder (part 1, 75 mg QD) was 5 (55.6) n (%). The Ocular discomfort (part 1, 75 mg QD) was 0 (–) n (%), the Psychiatric disorders (part 1, 75 mg QD) was 0 (–) n (%) and the “Subjects with AEs leading” value (part 1, 75 mg QD) was 0 (–) n (%). For the same compound, the “Subjects with investigator-defined drug-related AEs” value (part 1, 75 mg QD) was 5 (55.6) n (%), the “Total with AEs” value (part 1, 75 mg QD) was 6 (66.7) n (%) and the Vision blurred (part 1, 75 mg QD) was 0 (–) n (%). For the same compound, the Dizziness (part 1, Total BI n = 45) was 7 (15.6) n (%), the Eye disorders (part 1, Total BI n = 45) was 7 (15.6) n (%) and the Fatigue (part 1, Total BI n = 45) was 1 (2.2) n (%). The Gastrointestinal disorders (part 1, Total BI n = 45) was 5 (11.1) n (%), the “General disorders and administration site conditions” value (part 1, Total BI n = 45) was 4 (8.9) n (%) and the Headache (part 1, Total BI n = 45) was 13 (28.9) n (%). The Infections and infestations (part 1, Total BI n = 45) was 5 (11.1) n (%), the Insomnia (part 1, Total BI n = 45) was 3 (6.7) n (%) and the “Musculoskeletal and connective tissue disorders” value (part 1, Total BI n = 45) was 3 (6.7) n (%). For the same compound, the Nasopharyngitis (part 1, Total BI n = 45) was 3 (6.7) n (%), the Nervous system disorder (part 1, Total BI n = 45) was 17 (37.8) n (%) and the Ocular discomfort (part 1, Total BI n = 45) was 2 (4.4) n (%). The Psychiatric disorders (part 1, Total BI n = 45) was 4 (8.9) n (%), the “Subjects with AEs leading” value (part 1, Total BI n = 45) was 0 (–) n (%) and the “Subjects with investigator-defined drug-related AEs” value (part 1, Total BI n = 45) was 27 (60.0) n (%). The “Total with AEs” value (part 1, Total BI n = 45) was 30 (66.7) n (%), the Vision blurred (part 1, Total BI n = 45) was 3 (6.7) n (%) and the Eye disorders (parts 1 and 2, BI n = 57) was 7 (12.3) n (%). For the same compound, the Gastrointestinal disorders (parts 1 and 2, BI n = 57) was 5 (8.8) n (%), the “General disorders and administration site conditions” value (parts 1 and 2, BI n = 57) was 4 (7.0) n (%) and the Infections and infestations (parts 1 and 2, BI n = 57) was 6 (10.5) n (%). For the same compound, the “Musculoskeletal and connective tissue disorders” value (parts 1 and 2, BI n = 57) was 3 (5.3) n (%), the Nervous system disorder (parts 1 and 2, BI n = 57) was 18 (31.6) n (%) and the Psychiatric disorders (parts 1 and 2, BI n = 57) was 4 (7.0) n (%). For the same compound, the “Subjects with AEs leading” value (parts 1 and 2, BI n = 57) was 0 (–) n (%), the “Subjects with investigator-defined drug-related AEs” value (parts 1 and 2, BI n = 57) was 27 (47.4) n (%) and the “Total with AEs” value (parts 1 and 2, BI n = 57) was 32 (56.1) n (%).
